A selection: hits, their analogues and other compounds. The true share with any hit is near 4.2%.
CHOP UPR activ – activators of apoptotic arm of unfolded protein response (CHOP). AID 449763. 330,000 compounds, 0.34% hits. activation, % at 10 µM. CHO-CHOP luciferase reporter, UPR activation, luminescence; percent of tunicamycin response over DMSO baseline;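 active means at 10 µM dose, activation of 40% or more, normalized to positive control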
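Test system: CHO-CHOP cells, stable luciferase reporter of PERK-eIF2a-CHOP signalling | Quantity: 500 CHO-CHOP cells per well | Buffer or medium: F12 plus 10% serum | Compound dosing: 10 µM single point, 0.5% DMSO | Schedule: 6 h compound treatment, 37 °C | Signal: Luciferase luminescence | Control set: Tunicamycin high control, DMSO low control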
CHOP inh – blocks CHOP induction under ER stress; CHO-K1 CHOP-promoter luciferase, tunicamycin-induced, 15-18 h; inhibition, % at 10 µM; 220,000 compounds, 3.8% hits; AID 2732;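 active means compounds that reduced the stress-induced luciferase reporter signal by more than about 70% of percent inhibition, limit read from the data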
ANO1 activ – mouse TMEM16A channel activation, primary screen; Q8BHY3; HEK293 TMEM16A/YFP-H148Q/I152L, iodide quench fluorescence; active compounds read low; B-score at 10 µM; 340,000 compounds, 0.3% hits;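 active means fluorescence-ratio B-score plate-corrected deviation score at least 3 library SD below zero, with starting fluorescence score within 5 deviations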;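 further: channel opened by trigger with iodide after compound preincubation; score built on the fluorescence ratio of max minus min over baseline; more negative score means more quench and so TMEM16A activation or potentiation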
Target sequence (Q8BHY3 whole entry, looked up): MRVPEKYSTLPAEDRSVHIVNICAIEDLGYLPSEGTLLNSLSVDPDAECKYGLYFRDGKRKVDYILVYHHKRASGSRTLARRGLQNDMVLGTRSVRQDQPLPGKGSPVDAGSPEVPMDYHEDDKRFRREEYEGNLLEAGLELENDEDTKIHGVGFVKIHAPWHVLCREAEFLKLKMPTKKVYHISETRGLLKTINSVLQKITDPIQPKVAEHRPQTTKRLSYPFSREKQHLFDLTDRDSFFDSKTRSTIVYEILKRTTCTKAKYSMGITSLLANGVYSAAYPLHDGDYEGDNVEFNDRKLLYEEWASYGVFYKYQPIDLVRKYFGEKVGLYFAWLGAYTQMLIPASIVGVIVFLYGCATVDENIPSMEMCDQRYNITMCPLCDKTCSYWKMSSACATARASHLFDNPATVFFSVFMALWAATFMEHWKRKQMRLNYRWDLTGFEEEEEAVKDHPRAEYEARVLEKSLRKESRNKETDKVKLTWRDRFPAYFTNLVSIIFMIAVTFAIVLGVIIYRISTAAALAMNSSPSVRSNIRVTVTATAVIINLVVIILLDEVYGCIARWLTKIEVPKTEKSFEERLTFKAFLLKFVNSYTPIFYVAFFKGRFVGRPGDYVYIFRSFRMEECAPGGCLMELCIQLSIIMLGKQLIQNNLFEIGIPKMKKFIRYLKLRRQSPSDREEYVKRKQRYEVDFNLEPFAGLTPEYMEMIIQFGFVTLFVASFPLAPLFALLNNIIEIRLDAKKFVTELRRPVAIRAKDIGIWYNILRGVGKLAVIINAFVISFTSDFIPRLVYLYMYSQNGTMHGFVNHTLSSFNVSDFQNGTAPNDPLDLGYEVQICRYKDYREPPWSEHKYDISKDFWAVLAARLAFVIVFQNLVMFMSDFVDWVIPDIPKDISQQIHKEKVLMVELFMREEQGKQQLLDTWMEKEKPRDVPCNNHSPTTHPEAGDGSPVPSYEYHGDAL
Hep lipid drop – modulators of hepatic lipid droplet formation. AML12 mouse hepatocytes, oleate lipid droplets, BODIPY imaging. inhibition, % at 6.5 µM. 240,000 compounds, 0.4% hits;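 active means lipid droplet intensity inhibited by at least 50%, with more than 500 cells counted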
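Technique: fluorescence imaging, 20x objective, two fields per well / Assay system: AML12 hepatocytes (mouse) / Measure: % inhibition of lipid droplet signal / Doses: 6.5 µM single-point dosing / Incubation: overnight exposure / Reagent: 100 µM oleic acid challenge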
ANO1 block – inhibitors of mouse TMEM16A calcium-activated chloride channel; Q8BHY3; 310,000 compounds, 1.2% hits; normalized B-score (activity score, 25-100; higher = stronger inhibition) at 10 µM; HEK293 TMEM16A/YFP iodide influx fluorescence, ionomycin;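 active means ratio plate-corrected score three or more library SD toward inhibition, starting fluorescence score within five deviations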;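 further: score derived from kinetic fluorescence span divided by baseline fluorescence per well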
UPR XBP1 act – adaptive UPR (XBP1) activation; CHO-XBP1 luciferase reporter, IRE1-XBP1 UPR activation, luminescence; percent of tunicamycin response, DMSO as zero; activation, % at 20 µM; 330,000 compounds, 0.33% hits;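 active means versus positive control, 20 µM dose yields 30% or more activation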
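Material: CHO-XBP1 cells stably carrying IRE1-XBP1-driven luciferase reporter | Medium: F12 with 10% serum | Compound dosing: 20 µM single concentration, DMSO 1% | Incubation: Overnight seeding at 37 °C, 6 h compound treatment at 37 °C | Detection: Steady-Glo luminescence read | Read-out basis: % activation of reporter signal versus tunicamycin and DMSO controls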
Of the large screens only hits and unclear results are named; the others gave an inactive call; ! = not active in a repeat.

Cc1ccc(CN2C(=O)N/C(=C\c3ccc(-c4ccc(C(=O)O)cc4C)o3)C2=O)cc1	none
Cc1ccc(C)c(-c2cc(C(=O)NNC(=S)NCC(C)C)c3ccccc3n2)c1	ANO1 block 100
CCOc1ccc(CN2CCN(CC(O)Cn3c4ccccc4c4ccccc43)CC2)cc1 (stereo not given)	CHOP inh 108
COc1ccc(-[n+]2c(C)cc(/C=C3\Sc4ccccc4N3C)cc2C)cc1	CHOP inh 92.0
O=C(CSc1ncnc2sc3c(c12)CCCC3)c1ccccc1	ANO1 activ -5
COc1ccc(OCC(O)CNC(=O)c2ccc(Br)cc2)cc1 (stereo not given)	none
Cc1cc(C)cc(NC(=O)Cn2nnc(C(=O)NCc3cccs3)c2N)c1	none (no result: CHOP inh)
CCN(CC)S(=O)(=O)c1ccc2c(c1)nc(CCC(=O)Nc1ccccc1Cc1ccccc1)n2CC	none
CC(C)Cn1c(SCC(=O)NC(=O)NC2CCCC2)nc2ccccc21	ANO1 block 25 (no result: Hep lipid drop)
Cc1ccccc1CSCC(=O)c1c(N)n(C)c(=O)n(C)c1=O	none
O=C(Cn1c2ccccc2c(=O)c2ccccc21)Nc1cccc(F)c1	CHOP inh 77
O=C(Nc1ccc(Oc2cccnc2)cc1)C1CCN(Cc2ccccc2F)CC1	none (no result: CHOP inh, ANO1 block)
CCN(CC)c1nc(SCC(=O)O)nc(N(CC)CC)n1	none
CCn1c(CNC(=O)COc2ccc(C(C)C)cc2)nnc1SCC(=O)Nc1ccccc1C(C)C	ANO1 block 25 (no result: Hep lipid drop)
COc1ccccc1/C=N/NC(=O)C(=O)Nc1ccccc1OC(F)(F)C(F)F	none
CN(C)S(=O)(=O)c1cccc(NC(=O)c2cccc(S(=O)(=O)N3CCCCC3)c2)c1	none (no result: CHOP inh, Hep lipid drop)
Cc1ccc(S(=O)(=O)N(CC(=O)c2ccccc2)C(=O)N2CCN(C)CC2)cc1	none (no result: CHOP inh, Hep lipid drop, ANO1 block)
COc1cc(C#N)ccc1OCC(=O)N1CCc2ccccc2C1	none (no result: CHOP inh)
CCc1ccc(NC(=O)Nc2ccc3c(c2)N(C)C(=O)CS3)cc1	CHOP inh 75 (no result: Hep lipid drop)
O=C(O)c1cc(S(=O)(=O)Nc2ccc(N3CCCCC3)cc2)ccc1Cl	none
COc1cc(/C=C(\C#N)c2ccccn2)ccc1OCC(=O)Nc1ccc(Br)cc1	CHOP inh 70
CCN(CC)S(=O)(=O)c1cccc(NC(=O)CNc2cccc(S(=O)(=O)N3CCOCC3)c2)c1	none (no result: CHOP inh, Hep lipid drop)
COc1cccc(C(=O)Nc2ccc(C(=O)NCC3CCCO3)cc2)c1 (stereo not given)	none (no result: CHOP inh, Hep lipid drop)
Cn1c(SCC(=O)Nc2ccc3c(c2)OCCO3)nnc1-c1ccncc1	none (no result: CHOP inh)
COCCN(CCOC)c1nc(-c2ccc(C)cc2)nc2ccccc12	none (no result: CHOP inh)
CCCCCc1c(C)nc(N2CCc3ccccc32)[nH]c1=O	CHOP inh 73 (no result: CHOP UPR activ, ANO1 block, UPR XBP1 act)
CC(C)(C)c1ccc(C(=O)Nc2sc3c(c2C(=O)O)CCC3)cc1	ANO1 block 100
Cc1ccc(CCNC(=O)C2CC(c3cc(C(F)(F)F)cc(C(F)(F)F)c3)=NO2)cc1 (stereo not given)	CHOP inh 76.2 (no result: Hep lipid drop)
O=C(c1ccc(COc2ccccc2Cl)o1)N1CCN(Cc2ccc3c(c2)OCO3)CC1	CHOP inh 73!
COc1cc(/C=N/N=C(N)N)ccc1OCc1ccccc1Cl	ANO1 block 100
Cc1nc(N2CCc3ccccc3C2)[nH]c(=O)c1Cc1ccccc1	CHOP inh 78
COc1ccc(/C=C/c2nc3ccccc3c(=O)o2)cc1	none (no result: CHOP inh)
CCN1C(=O)CC(C(=O)Nc2ccc(F)cc2)SC1=Nc1ccc2c(c1)OCO2 (stereo not given)	none
CCNc1nc(SCCOc2ccc(Cl)cc2Cl)nc(N(C)C)n1	CHOP inh 91 (no result: CHOP UPR activ, ANO1 block, UPR XBP1 act)
CCCCNC(=S)N(C)/N=C/c1ccccc1F	CHOP inh 77.2
COc1ccccc1NS(=O)(=O)c1cccc(-n2c(O)c(C=Nc3ccccc3C(=O)O)c3ccccc3c2=O)c1	Hep lipid drop 52
Cc1cc(C)cc(NC(=S)NCCSc2ccc(Cl)cc2)c1	CHOP inh 87.6
CCCCC(=O)N1CCN(c2nc3ccc(Cl)cc3s2)CC1	ANO1 block 25 (no result: CHOP inh)
O=C(CSc1ccc([N+](=O)[O-])cn1)Nc1ccccc1N1CCOCC1	none (no result: CHOP inh)
CCCCN(Cc1ccccc1)c1ncnc2nc[nH]c12	CHOP inh 75
Cc1ccc(N)c2c1OCCC2=O	none
CC(C)(C)c1ccc(C(=O)N2CCNCC2)cc1	none
CCC(C(=O)NCCCN(CC)Cc1ccccc1)n1nc(C)c2sc3ccccc3c2c1=O (stereo not given)	none (no result: CHOP inh)
CC(Nc1ccccc1N1CCCCC1)C(=O)N1CCc2ccccc21 (stereo not given)	none
COc1cccc(C2=NOC(C(=O)NC(C)C)C2)c1 (stereo not given)	ANO1 block 25 (no result: Hep lipid drop)
C=CCn1c(C)cc(-c2csc(NC)n2)c1C	none (no result: CHOP UPR activ, ANO1 block, UPR XBP1 act)
CCn1c(O)c(N=NC(=O)c2cccnc2)c2cc(Br)ccc21	none
O=c1c(Cc2ccc(F)cc2)c(O)ccn1CCCn1ccnc1	none
COc1ccc(NC(=O)c2ccc3c(c2)NC(=O)CO3)cc1OC	none
O=C(Cc1ccccc1)NN1C(=O)C2C3C=CC(C3)C2C1=O (stereo not given)	ANO1 activ -38
C=CCn1c(Cc2nc3ccc(Cl)cc3[nH]2)n[nH]c1=S	CHOP inh 82
Nc1nc(-c2ccccn2)nc(N)c1Cc1c(F)cccc1Cl	CHOP inh 71
Nc1c(-c2ccccc2)cnn1-c1cccc([N+](=O)[O-])c1	none (no result: Hep lipid drop)
COC(=O)C1=C(C(=O)OC)[C@]2([C@H]3CC=CCN[C@@H](Cc4ccccc4)C(=O)N3Cc3ccccc3)C=C[C@H]1O2	ANO1 activ -10.4 (no result: CHOP UPR activ, CHOP inh, Hep lipid drop, ANO1 block, UPR XBP1 act)
CCOC(=O)[C@H]1[C@H]2COc3ccc(OC)cc3[C@@H]2N2C(=O)CN(CC3CCCO3)C(=O)[C@@]12C (stereo not given in full)	none (no result: CHOP inh, Hep lipid drop, ANO1 block)
Clc1ccc(OCCCN2CCCCC2)c(Br)c1	ANO1 activ -14.5
CC(Oc1ccccc1F)C(=O)Nc1ccc2ccccc2c1 (stereo not given)	CHOP inh 88.0
COc1ccc(CC(=O)Nc2cccc(S(=O)(=O)N3CCCCCC3)c2)cc1OC	CHOP inh 71 (no result: CHOP UPR activ, UPR XBP1 act)
CCCOc1ccc(NC(=O)CC2C(=O)N(CC)C(=S)N2Cc2cccs2)cc1 (stereo not given)	CHOP inh 93 (no result: Hep lipid drop)
CC(=O)NC(Cc1c[nH]c2ccccc12)C(=O)OCC(=O)N1CCN(S(=O)(=O)c2ccc(Cl)cc2)CC1 (stereo not given)	none (no result: CHOP UPR activ, CHOP inh, Hep lipid drop, ANO1 block, UPR XBP1 act)
Cc1cc(N2CCOCC2)n2nc(C)c(-c3ccccc3)c2n1	none (no result: Hep lipid drop)
